Drawing on ChEMBL document CHEMBL1121742, “Synthesis and antibacterial activity of some ester, amides, and hydrazides of 3-carboxyrifamycin S. Relationship between structure and activity of ansamycins” (1981), this text covers MIC for nine compounds.

Converted amounts (≈) assume the structure as drawn.

For assay [1], the system named is Escherichia coli. Kind of assay: Minimum inhibitory concentration of compound tested for antibacterial activity against Escherichia coli ML/35. The assay is classed as functional. Put shortly:
(§1)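 MIC by serial dilution in liquid medium in test tubes. Medium was brain-heart infusion and the inoculum was 10⁶ cells/mL. Tubes were incubated at 35 °C for 24 h. MIC was taken as the lowest antibiotic concentration preventing visible growth.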

Assay [2] has as its system Klebsiella pneumoniae. As to the kind of experiment: Minimum inhibitory concentration of compound tested for antibacterial activity against Klebsiella pneumoniae ottaviani. The assay is classed as functional. The procedure, abridged:
as §1

In assay [3] the test system is Salmonella paratyphi. Kind of assay: Minimum inhibitory concentration of compound tested for antibacterial activity against Salmonella paratyphi BO 248 K(Sclavo). Format: functional, Salmonella enterica subsp. enterica serovar Paratyphi A. Particulars: Salmonella enterica.
Assay [4] relates to Staphylococcus aureus. As to the kind of experiment: Minimum inhibitory concentration of compound tested for antibacterial activity against Staphylococcus aureus 209 P(FDA). The assay is classed as functional. Put shortly:
as §1

The test system of assay [5] is Escherichia coli. As to the kind of experiment: Minimum inhibitory concentration of compound tested for antibacterial activity against Escherichia coli ML/35; 25-50. The assay is classed as functional. Put shortly:
as §1

The subject of assay [6] is Klebsiella pneumoniae. As to the kind of experiment: Minimum inhibitory concentration of compound tested for antibacterial activity against Klebsiella pneumoniae ottaviani; 25-50. The assay is classed as functional. Put shortly:
as §1

For the compound `COC1/C=C/OC2(C)Oc3c(C)c(O)c4c(c3C2=O)C(=O)C(C(=O)N2CCN(C)CC2)=C(NC(=O)/C(C)=C\C=C\C(C)C(O)C(C)C(O)C(C)C(OC(C)=O)C1C)C4=O` (stereo unspecified), the minimal inhibitory concentration (MIC) (as a rule, the smallest concentration in the dilution series that meets the test's criterion for growth inhibition) in assay [1] is above 50 µg/mL; in assay [2] it was above 50 µg/mL; in assay [3], above 50 µg/mL; in assay [4], 0.1 µg/mL (≈ 0.122 µM).
In the case of `COC1/C=C/OC2(C)Oc3c(C)c(O)c4c(c3C2=O)C(=O)C(C(=O)OCC(O)CO)=C(NC(=O)/C(C)=C\C=C\C(C)C(O)C(C)C(O)C(C)C(OC(C)=O)C1C)C4=O` (stereo unspecified), the MIC is above 50 µg/mL in assay [1], above 50 µg/mL in assay [2], above 50 µg/mL in assay [3] and around 0.5 µg/mL (≈ 0.614 µM) in assay [4].
For `COC(=O)C1=C2NC(=O)/C(C)=C\C=C\C(C)C(O)C(C)C(O)C(C)C(OC(C)=O)C(C)C(OC)/C=C/OC3(C)Oc4c(C)c(O)c(c(c4C3=O)C1=O)C2=O` (stereo unspecified), the minimal inhibitory concentration (MIC) in assay [5] is 25 µg/mL (≈ 33.2 µM); in assay [6], 25 µg/mL (≈ 33.2 µM); in assay [3] it was around 50 µg/mL (≈ 66.3 µM); in assay [4], 0.05 µg/mL (≈ 0.0663 µM).
For the compound `COC1/C=C/OC2(C)Oc3c(C)c(O)c4c(c3C2=O)C(=O)C(C(=O)Nc2ccc(Br)cc2)=C(NC(=O)/C(C)=C\C=C\C(C)C(O)C(C)C(O)C(C)C(OC(C)=O)C1C)C4=O` (stereo unspecified), the minimum inhibitory concentration (MIC) in assay [1] is above 50 µg/mL; in assay [2], above 50 µg/mL; in assay [3] it was above 50 µg/mL; in assay [4] it was 0.1 µg/mL (≈ 0.112 µM).
For the compound `COC1/C=C/OC2(C)Oc3c(C)c(O)c4c(c3C2=O)C(=O)C(C(=O)N(C)C)=C(NC(=O)/C(C)=C\C=C\C(C)C(O)C(C)C(O)C(C)C(OC(C)=O)C1C)C4=O` (stereo unspecified), the MIC in assay [1] is above 50 µg/mL; in assay [2], above 50 µg/mL; in assay [3] it was above 50 µg/mL; in assay [4], 0.025 µg/mL (≈ 0.0326 µM).
Consider `CO[C@H]1/C=C/O[C@@]2(C)Oc3c(C)c(O)c4c(O)c(cc(O)c4c3C2=O)NC(=O)/C(C)=C\C=C\[C@H](C)[C@H](O)[C@@H](C)[C@@H](O)[C@@H](C)[C@H](OC(C)=O)[C@@H]1C` [RIFAMYCIN], for which the MIC in assay [1] was 100 µg/mL (≈ 143 µM); in assay [2], 100 µg/mL (≈ 143 µM); in assay [3], 100 µg/mL (≈ 143 µM); in assay [4], below 0.005 µg/mL.
Take `COC1/C=C/OC2(C)Oc3c(C)c(O)c4c(c3C2=O)C(=O)C(C(=O)NN(C)C)=C(NC(=O)/C(C)=C\C=C\C(C)C(O)C(C)C(O)C(C)C(OC(C)=O)C1C)C4=O` (stereo unspecified): the minimum inhibitory concentration (MIC) is above 50 µg/mL in assay [1], above 50 µg/mL in assay [2], above 50 µg/mL in assay [3] and below 0.005 µg/mL in assay [4].
As to `CO[C@H]1/C=C/O[C@@]2(C)Oc3c(C)c(O)c4c(O)c(c(/C=N/N5CCN(C)CC5)c(O)c4c3C2=O)NC(=O)/C(C)=C\C=C\[C@H](C)[C@H](O)[C@@H](C)[C@@H](O)[C@@H](C)[C@H](OC(C)=O)[C@@H]1C` [RIFAMPIN], the MIC in assay [1] was 6 µg/mL (≈ 7.29 µM); in assay [2] it was 25 µg/mL (≈ 30.4 µM); in assay [3], 12 µg/mL (≈ 14.6 µM); in assay [4] it was around 0.025 µg/mL (≈ 0.0304 µM).
The matching figures for `COC1/C=C/OC2(C)Oc3c(C)c(O)c4c(c3C2=O)C(=O)C(C(=O)N(C)N2CCCCC2)=C(NC(=O)/C(C)=C\C=C\C(C)C(O)C(C)C(O)C(C)C(OC(C)=O)C1C)C4=O` (stereo unspecified): above 50 µg/mL, above 50 µg/mL, above 50 µg/mL and around 0.03 µg/mL (≈ 0.0359 µM).
